{"source": "ChEMBL document CHEMBL1135816", "about": "“6-Aryl-1,4-dihydro-benzo[d][1,3]oxazin- 2-ones: a novel class of potent, selective, and orally active nonsteroidal progesterone receptor antagonists” (J Med Chem, 2002)", "key": {"Progesterone receptor [1]": {"target": "T1, Progesterone receptor (Homo sapiens, UniProt P06401)", "T1 sequence (P06401 whole entry)": "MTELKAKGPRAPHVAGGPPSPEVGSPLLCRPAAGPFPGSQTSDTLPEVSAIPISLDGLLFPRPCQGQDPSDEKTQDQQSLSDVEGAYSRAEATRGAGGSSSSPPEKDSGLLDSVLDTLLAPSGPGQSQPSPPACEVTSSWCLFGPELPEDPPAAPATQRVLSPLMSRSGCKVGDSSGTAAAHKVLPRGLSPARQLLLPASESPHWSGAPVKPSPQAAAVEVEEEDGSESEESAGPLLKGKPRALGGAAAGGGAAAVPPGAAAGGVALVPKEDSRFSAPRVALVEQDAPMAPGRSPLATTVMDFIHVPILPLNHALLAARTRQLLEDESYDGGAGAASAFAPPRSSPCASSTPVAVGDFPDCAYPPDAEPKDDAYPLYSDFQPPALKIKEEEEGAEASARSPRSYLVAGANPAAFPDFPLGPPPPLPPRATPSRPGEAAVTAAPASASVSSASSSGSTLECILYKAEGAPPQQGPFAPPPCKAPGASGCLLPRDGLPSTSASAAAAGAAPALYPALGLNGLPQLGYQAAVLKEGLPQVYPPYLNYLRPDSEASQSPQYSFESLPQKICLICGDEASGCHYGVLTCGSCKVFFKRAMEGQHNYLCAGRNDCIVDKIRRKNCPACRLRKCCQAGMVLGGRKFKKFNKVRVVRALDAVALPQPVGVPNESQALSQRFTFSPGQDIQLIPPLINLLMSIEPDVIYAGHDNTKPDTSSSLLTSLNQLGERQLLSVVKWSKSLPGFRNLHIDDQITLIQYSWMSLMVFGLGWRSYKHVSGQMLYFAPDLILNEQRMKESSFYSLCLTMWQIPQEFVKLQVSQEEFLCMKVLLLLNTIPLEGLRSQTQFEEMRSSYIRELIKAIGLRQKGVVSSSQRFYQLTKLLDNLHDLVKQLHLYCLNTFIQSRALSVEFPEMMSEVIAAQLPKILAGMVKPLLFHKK", "test": "Antagonist activity against progesterone receptor (PR) in an alkaline phosphatase assay in the T47D human breast carcinoma cell line", "type": "functional, cell-based"}, "[2]": {"target": "T2, Progesterone receptor (Rattus norvegicus) (UniProt Q63449)", "T2 sequence (whole entry)": "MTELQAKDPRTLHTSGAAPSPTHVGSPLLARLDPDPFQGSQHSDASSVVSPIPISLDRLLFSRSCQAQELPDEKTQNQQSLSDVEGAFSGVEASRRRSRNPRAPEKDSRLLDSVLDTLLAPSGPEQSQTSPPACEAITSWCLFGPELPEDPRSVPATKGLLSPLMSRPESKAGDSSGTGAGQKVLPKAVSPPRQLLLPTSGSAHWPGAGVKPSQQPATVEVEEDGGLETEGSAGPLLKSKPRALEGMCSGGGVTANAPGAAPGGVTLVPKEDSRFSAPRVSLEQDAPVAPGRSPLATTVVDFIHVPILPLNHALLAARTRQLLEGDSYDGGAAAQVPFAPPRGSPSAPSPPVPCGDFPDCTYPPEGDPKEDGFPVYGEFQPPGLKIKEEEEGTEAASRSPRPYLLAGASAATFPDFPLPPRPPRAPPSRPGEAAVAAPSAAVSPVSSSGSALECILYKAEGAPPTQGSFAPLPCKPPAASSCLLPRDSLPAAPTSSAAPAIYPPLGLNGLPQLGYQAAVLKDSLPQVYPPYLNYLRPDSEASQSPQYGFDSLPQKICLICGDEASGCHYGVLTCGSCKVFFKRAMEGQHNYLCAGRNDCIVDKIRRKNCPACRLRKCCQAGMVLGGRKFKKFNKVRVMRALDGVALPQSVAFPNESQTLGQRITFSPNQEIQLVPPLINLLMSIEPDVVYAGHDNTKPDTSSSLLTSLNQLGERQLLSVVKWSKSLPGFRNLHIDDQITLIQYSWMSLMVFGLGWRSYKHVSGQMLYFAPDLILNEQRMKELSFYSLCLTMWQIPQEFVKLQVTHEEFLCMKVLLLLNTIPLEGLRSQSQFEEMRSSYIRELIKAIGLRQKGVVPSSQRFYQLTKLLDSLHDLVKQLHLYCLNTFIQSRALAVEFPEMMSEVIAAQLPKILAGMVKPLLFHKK", "test": "Inhibitory activity against progesterone receptor (PR) in ovariectomized mature female rat decidualization model", "type": "functional", "how_it_was_run": "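Ovariectomized mature rats dosed orally for 7 days, with progesterone 5.6 mg/kg SC given alongside; vehicle-only controls. Decidual response (D/C) measured 24 h after the final treatment, seven animals per point. ED50 averaged from at least duplicate determinations.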"}, "Progesterone receptor [3]": {"target": "T1, Progesterone receptor", "test": "Antagonist activity against progesterone receptor (PR) in an assay using PRE-luciferase plasmid co-transfected CV-1 cells", "type": "functional, cell-based", "how_it_was_run": "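CV-1 cells cotransfected with hPR and PRE-luciferase plasmids, luciferase read-out; IC50 averaged from at least duplicate determinations.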"}, "[4]": {"test": "Area under the curve (AUC) for the compound in female rats for a dose of 1 mg/kg administered intravenously.", "type": "ADME, organism-based", "design": "dose 1 mg/kg, route intravenous", "conditions": "rat, in vivo, iv"}, "[5]": {"test": "Half life in female rats for a dose of 1 mg/kg administered intravenously.", "type": "ADME, organism-based", "design": "dose 1 mg/kg, route intravenous", "conditions": "rat, in vivo, iv"}, "[6]": {"test": "Plasma clearance (Cl) for the compound in female rats for a dose of 1 mg/kg administered intravenously", "type": "ADME, organism-based", "design": "dose 1 mg/kg, route intravenous", "conditions": "rat, iv, read-out: Clp (converted)"}, "[7]": {"target": "T2, Progesterone receptor (Rattus norvegicus)", "test": "inhibitory activity against progesterone receptor (PR) in ovariectomized mature female rat complement C3 model", "type": "functional", "how_it_was_run": "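Adult ovariectomized rats given oral doses; read-out is reversal of progestin down-regulation of estrogen-induced complement C3 synthesis in uterine epithelium. ED50 averaged from at least duplicate determinations.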"}, "Progesterone receptor [8]": {"target": "T1, Progesterone receptor", "test": "Agonist activity against progesterone receptor (PR) in an alkaline phosphatase assay in the T47D human breast carcinoma cell line", "type": "functional, cell-based", "how_it_was_run": "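T47D human breast carcinoma cells scored for PR agonism via alkaline phosphatase read-out; EC50 taken as the mean of at least duplicate determinations.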"}}, "note": "pEC50, pIC50: −log10 of the molar value."}
{"smiles": "CC1(C)OC(=O)Nc2ccc(-c3cccc(F)c3)cc21", "values": [{"measurement": "pIC50", "setting": "Progesterone receptor [1]", "value": 8.09}, {"measurement": "ED50", "setting": "[2]", "value": 1.5, "unit": "mg/kg"}, {"measurement": "pIC50", "setting": "Progesterone receptor [3]", "value": 8.42}]}
{"smiles": "CC1(C)OC(=O)Nc2ccc(-c3cccc(Cl)c3)cc21", "values": [{"measurement": "pIC50", "setting": "Progesterone receptor [1]", "value": 7.52}, {"measurement": "ED50", "setting": "[2]", "value": "> 30", "unit": "mg/kg"}, {"measurement": "pIC50", "setting": "Progesterone receptor [3]", "value": 8.03}]}
{"smiles": "CC1(C)OC(=O)Nc2ccc(-c3ccc(Cl)cc3)cc21", "values": [{"measurement": "pIC50", "setting": "Progesterone receptor [1]", "value": 7.52}, {"measurement": "pIC50", "setting": "Progesterone receptor [3]", "value": 6.19}]}
{"smiles": "CC1(C)OC(=O)Nc2c(F)cc(-c3cc(F)cc(C#N)c3)cc21", "values": [{"measurement": "pIC50", "setting": "Progesterone receptor [1]", "value": 7.58}, {"measurement": "ED50", "setting": "[2]", "value": 0.6, "unit": "mg/kg"}, {"measurement": "pIC50", "setting": "Progesterone receptor [3]", "value": 7.01}]}
{"smiles": "CC1(C)OC(=O)Nc2ccc(-c3cccc(C#N)c3)cc21", "values": [{"measurement": "AUC", "setting": "[4]", "value": 460, "unit": "ng·h/mL"}, {"measurement": "pIC50", "setting": "Progesterone receptor [1]", "value": 7.77}, {"measurement": "half-life", "setting": "[5]", "value": 36, "unit": "min"}, {"measurement": "clearance", "setting": "[6]", "value": 36.3, "unit": "mL/min/kg"}, {"measurement": "ED50", "setting": "[2]", "value": 7, "unit": "mg/kg"}, {"measurement": "pIC50", "setting": "Progesterone receptor [3]", "value": 8.00}]}
{"smiles": "CC1(C)OC(=O)Nc2ccc(-c3ccccc3Cl)cc21", "values": [{"measurement": "pIC50", "setting": "Progesterone receptor [1]", "value": 6.52}, {"measurement": "pIC50", "setting": "Progesterone receptor [3]", "value": 6.30}]}
{"smiles": "COc1cccc(-c2ccc3c(c2)C(C)(C)OC(=O)N3)c1", "values": [{"measurement": "pIC50", "setting": "Progesterone receptor [1]", "value": 7.71}, {"measurement": "pIC50", "setting": "Progesterone receptor [3]", "value": 7.42}]}
{"smiles": "CC#C[C@]1(O)CC[C@H]2[C@@H]3CCC4=CC(=O)CCC4=C3[C@@H](c3ccc(N(C)C)cc3)C[C@@]21C", "values": [{"measurement": "ED50", "setting": "[7]", "value": 1.7, "unit": "mg/kg"}, {"measurement": "ED50", "setting": "[2]", "value": 0.3, "unit": "mg/kg"}]}
{"smiles": "CC1(C)OC(=O)Nc2ccc(-c3cc(F)cc(Cl)c3)cc21", "values": [{"measurement": "pEC50", "setting": "Progesterone receptor [8]", "value": 6.30}, {"measurement": "ED50", "setting": "[2]", "value": 2, "unit": "mg/kg"}, {"measurement": "pIC50", "setting": "Progesterone receptor [3]", "value": 8.59}]}
{"smiles": "CC1(C)OC(=O)Nc2ccc(-c3ccc(F)c(C#N)c3)cc21", "values": [{"measurement": "pIC50", "setting": "Progesterone receptor [1]", "value": 7.82}]}
